Activity calls are given as the source filed them. The rule behind the calls is not given here.
Legend:
Assay type in all cases: functional
COLO 205 = experiment: Growth inhibition of human COLO205 cells at 10 uM after 48 hrs by SRB assay; details: COLO 205, 48 h, read-out: GI
Procedure, shortened: (§1)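 Cells grown in RPMI 1640 with 5% FBS and 2 mM L-glutamine, plated at 5000–40,000 cells/well by doubling time and preincubated 24 h (37 °C, 5% CO2); a time-zero plate is TCA-fixed. Single dose added, then 48 h incubation. Fixed with cold TCA, stained with 0.4% SRB, dye solubilized in 10 mM Tris base, absorbance at 515 nm; percent growth vs time-zero and untreated control.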

[1] = Growth inhibition of human EKVX cells at 10 uM after 48 hrs by SRB assay; details: read-out: GI; procedure, shortened: as §1
MOLT-4 = experiment: Growth inhibition of human MOLT4 cells at 10 uM after 48 hrs by SRB assay; details: MOLT-4, 48 h, read-out: GI; procedure, shortened: as §1
SR = experiment: Growth inhibition of human SR cells at 10 uM after 48 hrs by SRB assay; details: read-out: GI
Procedure, shortened: (§2)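 NCI 60-cell-line screen with a single 10 µM dose. Cells are grown in RPMI 1640 with 5% FBS and 2 mM L-glutamine, plated at 5000–40,000 cells/well according to doubling time, and preincubated 24 h at 37 °C, 5% CO2; time-zero plates are TCA-fixed at that point. Drug exposure is 48 h. Adherent cells are fixed with cold TCA, stained with 0.4% SRB in 1% acetic acid and read at 515 nm. Percent growth is calculated relative to time-zero and untreated controls and reported as GI%.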

A549 = experiment: Growth inhibition of human A549 cells at 10 uM after 48 hrs by SRB assay; details: A549, 48 h, read-out: GI; procedure, shortened: as §1
[2] = Cytotoxicity against human breast cancer cells after 48 hrs by SRB assay; details: Cancer cell lines
Procedure, shortened: (§3)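 Five-concentration screen (10-fold or ½-log serial dilutions) on the 60-line panel. Cells grown in RPMI 1640 with 5% FBS and 2 mM L-glutamine, plated at 5000–40,000/well by doubling time, preincubated 24 h at 37 °C, 5% CO2, then exposed 48 h. Time-zero plates TCA-fixed. SRB stain, Tris-solubilized, A515. GI50, TGI and LC50 derived from Tz, C and Ti.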

[3] = Cytotoxicity against human prostate cancer cells after 48 hrs by SRB assay; details: Cancer cell lines; procedure, shortened: as §3
[4] = Cytotoxicity against human renal cancer cells after 48 hrs by SRB assay; details: Cancer cell lines; procedure, shortened: as §3
[5] = Cytotoxicity against human melanoma cells after 48 hrs by SRB assay; details: Melanoma cell; procedure, shortened: as §3
[6] = Cytotoxicity against human ovarian cancer cells after 48 hrs by SRB assay; details: Cancer cell lines; procedure, shortened: as §3
[7] = Cytotoxicity against human CNS cancer cells after 48 hrs by SRB assay; details: Cancer cell lines; procedure, shortened: as §3
[8] = Cytotoxicity against human colon cancer cells after 48 hrs by SRB assay; details: Cancer cell lines; procedure, shortened: as §3
[9] = Cytotoxicity against human non-small cell lung cancer cells after 48 hrs by SRB assay; details: Cancer cell lines; procedure, shortened: as §3
[10] = Cytotoxicity against human leukemia cells after 48 hrs by SRB assay; details: Leukemia cell; procedure, shortened: as §3
Hs-578T = experiment: Growth inhibition of human Hs578T cells at 10 uM after 48 hrs by SRB assay; procedure, shortened: as §1
MCF7 = experiment: Growth inhibition of human MCF7 cells at 10 uM after 48 hrs by SRB assay; details: MCF7, 48 h, read-out: GI; procedure, shortened: as §1
TK-10 = experiment: Growth inhibition of human TK10 cells at 10 uM after 48 hrs by SRB assay; details: TK-10, 48 h, read-out: GI; procedure, shortened: as §2
UO-31 = experiment: Growth inhibition of human UO31 cells at 10 uM after 48 hrs by SRB assay; details: UO-31, 48 h, read-out: GI; procedure, shortened: as §2
RXF 393 = experiment: Growth inhibition of human RXF393 cells at 10 uM after 48 hrs by SRB assay; details: RXF 393, 48 h, read-out: GI; procedure, shortened: as §1
A498 = experiment: Growth inhibition of human A498 cells at 10 uM after 48 hrs by SRB assay; procedure, shortened: as §1
OVCAR-4 = experiment: Growth inhibition of human OVCAR4 cells at 10 uM after 48 hrs by SRB assay; details: OVCAR-4, 48 h, read-out: GI; procedure, shortened: as §1
OVCAR-3 = experiment: Growth inhibition of human OVCAR3 cells at 10 uM after 48 hrs by SRB assay; details: OVCAR-3, 48 h, read-out: GI; procedure, shortened: as §1
IGROV-1 = experiment: Growth inhibition of human IGROV1 cells at 10 uM after 48 hrs by SRB assay; details: IGROV-1, 48 h, read-out: GI; procedure, shortened: as §1
UACC-257 = experiment: Growth inhibition of human UACC257 cells at 10 uM after 48 hrs by SRB assay; details: UACC-257, 48 h, read-out: GI; procedure, shortened: as §2
SK-MEL-2 = experiment: Growth inhibition of human SK-MEL-2 cells at 10 uM after 48 hrs by SRB assay; details: SK-MEL-2, 48 h, read-out: GI; procedure, shortened: as §1
LOX IMVI = experiment: Growth inhibition of human LOXIMVI cells at 10 uM after 48 hrs by SRB assay; details: read-out: GI; procedure, shortened: as §1
Malme-3M = experiment: Growth inhibition of human MALME-3M cells at 10 uM after 48 hrs by SRB assay; details: read-out: GI; procedure, shortened: as §1
SNB-19 = experiment: Growth inhibition of human SNB19 cells at 10 uM after 48 hrs by SRB assay; details: SNB-19, 48 h, read-out: GI; procedure, shortened: as §2
SF-539 = experiment: Growth inhibition of human SF539 cells at 10 uM after 48 hrs by SRB assay; procedure, shortened: as §1
SF-268 = experiment: Growth inhibition of human SF268 cells at 10 uM after 48 hrs by SRB assay; details: SF-268, 48 h, read-out: GI; procedure, shortened: as §1
HT-29 = experiment: Growth inhibition of human HT-29 cells at 10 uM after 48 hrs by SRB assay; details: HT-29, 48 h, read-out: GI; procedure, shortened: as §1
[11] = read-out: LC50 (the source's name)

**Q.** Which inhibition of growth at 10 µM (COLO 205) does the source give for `O=c1[nH]cc(F)c(=O)[nH]1` [FLUOROURACIL] here?
**A.** The inhibition of growth at 10 µM was 40.2%.

**Q.** What about the inhibition of growth at 10 µM [1] of the same compound?
**A.** Its inhibition of growth at 10 µM is 58.4%.

**Q.** What about the inhibition of growth at 10 µM (MOLT-4) of the same compound?
**A.** Its inhibition of growth at 10 µM is 43.1%.

**Q.** What about the inhibition of growth at 10 µM (SR) of the same compound?
**A.** The inhibition of growth at 10 µM was 24.8%.

**Q.** What about the inhibition of growth at 10 µM (A549) of the same compound?
**A.** The inhibition of growth at 10 µM was 34.2%.

**Q.** What about the GI50 [2] of the same compound?
**A.** Its GI50 is 76.4 µM.

**Q.** And the TGI [2]?
**A.** The TGI was greater than 100 µM.

**Q.** What about the GI50 [3] of the same compound?
**A.** Its GI50 is 22.7 µM.

**Q.** What about the TGI [3] of the same compound?
**A.** The TGI was greater than 100 µM.

**Q.** And the GI50 [4]?
**A.** The GI50 was 45.6 µM.

**Q.** What about the TGI [4] of the same compound?
**A.** The TGI was greater than 100 µM.

**Q.** What about the CC50 [4, 11] of the same compound?
**A.** Its CC50 is greater than 100 µM.

**Q.** And the GI50 [5]?
**A.** Its GI50 is 70.6 µM.

**Q.** What about the TGI [5] of the same compound?
**A.** Its TGI is greater than 100 µM.

**Q.** And the GI50 [6]?
**A.** Its GI50 is 61.4 µM.

**Q.** And the TGI [6]?
**A.** The TGI was greater than 100 µM.

**Q.** What about the CC50 [6, 11] of the same compound?
**A.** Its CC50 is greater than 100 µM.

**Q.** And the GI50 [7]?
**A.** The GI50 was 72.1 µM.

**Q.** What about the TGI [7] of the same compound?
**A.** The TGI was greater than 100 µM.

**Q.** What about the CC50 [7, 11] of the same compound?
**A.** The CC50 was greater than 100 µM.

**Q.** What about the GI50 [8] of the same compound?
**A.** Its GI50 is 8.4 µM.

**Q.** What about the TGI [8] of the same compound?
**A.** The TGI was greater than 100 µM.

**Q.** And the CC50 [8, 11]?
**A.** Its CC50 is greater than 100 µM.

**Q.** What about the GI50 [9] of the same compound?
**A.** Its GI50 is greater than 100 µM.

**Q.** And the TGI [9]?
**A.** Its TGI is greater than 100 µM.

**Q.** What about the GI50 [10] of the same compound?
**A.** Its GI50 is 1.51 µM.

**Q.** And the TGI [10]?
**A.** The TGI was greater than 100 µM.

**Q.** And the “growth inhibition (GI)” value (Hs-578T)?
**A.** The value was “Active”.

**Q.** And the inhibition of growth at 10 µM (MCF7)?
**A.** The inhibition of growth at 10 µM was 11.5%.

**Q.** What about the inhibition of growth at 10 µM (TK-10) of the same compound?
**A.** Its inhibition of growth at 10 µM is 66.9%.

**Q.** What about the inhibition of growth at 10 µM (UO-31) of the same compound?
**A.** Its inhibition of growth at 10 µM is 41.3%.

**Q.** And the inhibition of growth at 10 µM (RXF 393)?
**A.** Its inhibition of growth at 10 µM is 34.3%.

**Q.** And the “growth inhibition (GI)” value (A498)?
**A.** The value was “Active”.

**Q.** What about the inhibition of growth at 10 µM (OVCAR-4) of the same compound?
**A.** The inhibition of growth at 10 µM was 59.4%.

**Q.** What about the inhibition of growth at 10 µM (OVCAR-3) of the same compound?
**A.** Its inhibition of growth at 10 µM is 47.4%.

**Q.** And the inhibition of growth at 10 µM (IGROV-1)?
**A.** Its inhibition of growth at 10 µM is 51.2%.

**Q.** What about the inhibition of growth at 10 µM (UACC-257) of the same compound?
**A.** Its inhibition of growth at 10 µM is 19.5%.

**Q.** What about the inhibition of growth at 10 µM (SK-MEL-2) of the same compound?
**A.** The inhibition of growth at 10 µM was 95.5%.

**Q.** What about the inhibition of growth at 10 µM (LOX IMVI) of the same compound?
**A.** Its inhibition of growth at 10 µM is 30.4%.

**Q.** And the inhibition of growth at 10 µM (Malme-3M)?
**A.** The inhibition of growth at 10 µM was 58.2%.

**Q.** And the inhibition of growth at 10 µM (SNB-19)?
**A.** Its inhibition of growth at 10 µM is 65.9%.

**Q.** What about the “growth inhibition (GI)” value (SF-539) of the same compound?
**A.** The value was “Active”.

**Q.** And the inhibition of growth at 10 µM (SF-268)?
**A.** Its inhibition of growth at 10 µM is 59%.

**Q.** What about the inhibition of growth at 10 µM (HT-29) of the same compound?
**A.** Its inhibition of growth at 10 µM is 27.1%.

Reference: ChEMBL document CHEMBL2424551, “Synthesis, in vitro evaluation and molecular modelling of naphthalimide analogue as anticancer agents” (2013)
